Key:
[1] = species: Gallus gallus; test: Relative percent binding to cellular retinoic acid binding protein (CRABP) in chick embryo skin.
In short: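 Competition of unlabeled retinoid with [3H]retinoic acid for binding to CRABP from chick embryo skin. Inhibition caused by a 100-fold molar excess of unlabeled retinoic acid defined as 100%.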

[2] = system: F9; test: Ability to induce differentiation of mouse F9 embryonal carcinoma cells.; type: functional; details: read-out: ED50 (the source's name)
In short: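 Mouse F9 embryonal carcinoma cells grown at 1 × 10^5 cells/mL for 4 days with or without retinoid at 10^-7 to 10^-11 M. Harvest fluid mixed with 0.13 μM plasminogen, 0.3 mM H-D-Val-Leu-Lys-p-NA, 0.1% Tween 80 and fibrinogen fragments in Tris·HCl pH 7.5. Incubated 4 h at 25 °C, p-nitroaniline read at 405 nm. Triplicate mean absorbances plotted semilog against molarity; ED50 taken at midpoint between maximal and minimal absorbance.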

RA [1] [%]	Structure (SMILES)	EC50 [2] [nM]
0	CCNC(=O)\C(C(=O)OCC)=C(C)/C=C/C=C(C)/C=C/C1=C(C)CCCC1(C)C	6
100	CC1=C(/C=C/C(C)=C/C=C/C(C)=C\C(=O)O)C(C)(C)CCC1 [ISOTRETINOIN]	0.3
0	CCOC(=O)C(C(=O)OCC)=C(C)/C=C/C=C(C)/C=C/C1=C(C)CCCC1(C)C	4.5
55	CCNC(=O)\C(C(=O)O)=C(C)/C=C/C=C(C)/C=C/C1=C(C)CCCC1(C)C	0.6
100	CC1=C(/C=C/C(C)=C/C=C/C(C)=C/C(=O)O)C(C)(C)CCC1 [TRETINOIN]	0.1
55	CCNC(=O)/C(C(=O)O)=C(C)/C=C/C=C(C)/C=C/C1=C(C)CCCC1(C)C	0.5
65	CC(/C=C/C=C(C)/C=C/C1=C(C)CCCC1(C)C)=C(C(=O)O)C(=O)O	0.5
0	CCNC(=O)/C(C(=O)OCC)=C(C)/C=C/C=C(C)/C=C/C1=C(C)CCCC1(C)C	6
90	CCOC(=O)/C(C(=O)O)=C(C)/C=C/C=C(C)/C=C/C1=C(C)CCCC1(C)C	1

— ChEMBL document CHEMBL1124126, “Terminal bifunctional retinoids. Synthesis and evaluations related to cancer chemopreventive activity” (1988)
